From ChEMBL document CHEMBL5030525, “Design, synthesis and antitumor activity evaluation of trifluoromethyl-substituted pyrimidine derivatives” (Bioorg Med Chem Lett, 2021)
Calls of active or inactive are those of the source. The calls are words filed in the database; no cut-off is given here.

Tests used:
[1] = Selectivity index, ratio of IC50 for cytotoxicity against human GES1 cells to IC50 for antiproliferative activity against human NCI-H1975 cells; type: toxicity, cell-based; settings: GES1 cells versus NCI-H1975 cells, read-out: Ratio IC50
Outline: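 Ratio of GES-1 IC50 to H1975 IC50. Both came from the 72 h MTT assay, with IC50 as the mean ± SD of three separate experiments.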

NCI-H1975 [2] = experiment: Antiproliferative activity against human NCI-H1975 cells assessed as inhibition of cell growth measured after 72 hrs by MTT assay; type: functional, cell-based; settings: NCI-H1975, 72 h
Outline: (§1)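 Cells in log phase were seeded at 3000–5000 per well and cultured 24 h at 37 °C, then exposed to a range of compound concentrations in fresh medium for 72 h. MTT was added and incubated 4 h at 37 °C, formazan was dissolved in DMSO, and absorbance was read at 490 nm. IC50 was taken from survival rate, as mean ± SD of three independent experiments. Stocks were 10 mM in DMSO.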

GES1 = experiment: Cytotoxicity against human GES1 cells assessed as reduction in cell viability measured after 72 hrs by MTT assay; type: cell-based; settings: GES1, 72 h; outline: as §1
MCF7 = experiment: Antiproliferative activity against human MCF7 cells assessed as inhibition of cell growth measured after 72 hrs by MTT assay; type: functional, cell-based; settings: MCF7, 72 h; outline: as §1
MGC-803 = experiment: Antiproliferative activity against human MGC-803 cells assessed as inhibition of cell growth measured after 72 hrs by MTT assay; type: functional, cell-based; settings: MGC-803, 72 h; outline: as §1
PC-3 = experiment: Antiproliferative activity against human PC-3 cells assessed as inhibition of cell growth measured after 72 hrs by MTT assay; type: functional, cell-based; settings: PC-3, 72 h; outline: as §1
NCI-H1975 [3] = experiment: Effect on cell cycle progression in human NCI-H1975 cells assessed a accumulation of cells at G2/M phase at 1 uM measured after 24 hrs by RNase A/PI staining based flow cytometry analysis (Rvb= 5.78%); type: functional
NCI-H1975 [4] = experiment: Effect on cell cycle progression in human NCI-H1975 cells assessed a accumulation of cells at S phase at 1 uM measured after 24 hrs by RNase A/PI staining based flow cytometry analysis (Rvb= 52.06%); type: functional
NCI-H1975 [5] = experiment: Induction of apoptosis in human NCI-H1975 cells assessed as down regulation of Bcl-2 expression at 1 to 4 uM measured after 48 hrs by western blot analysis; type: functional, cell-based; settings: dose 1-4 µM
Outline: (§2)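 H1975 cells in dishes were incubated 24 h, then treated at 0, 1, 2 or 4 μM for 48 h. Cells were trypsinised and lysed in RIPA, and protein was quantified by BCA. Proteins were separated by SDS-PAGE, transferred to nitrocellulose, and blocked in 5% skim milk. Primary antibodies were applied overnight at 4 °C, then secondary (1:10000) for 2 h. Detection was by ECL, with GAPDH as control and densitometry.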

NCI-H1975 [6] = experiment: Induction of apoptosis in human NCI-H1975 cells assessed as increase in total apoptotic cells at 4 uM measured after 48 hrs by Annexin V-FITC/PI staining double staining based flow cytometry analysis (Rvb= 3.86%); type: functional
NCI-H1975 [7] = experiment: Induction of apoptosis in human NCI-H1975 cells assessed as increase in total apoptotic cells at 1 uM measured after 72 hrs by Annexin V-FITC/PI staining double staining based flow cytometry analysis (Rvb= 3.86%); type: functional
NCI-H1975 [8] = experiment: Effect on cell cycle progression in human NCI-H1975 cells assessed a accumulation of cells at G1 phase at 1 uM measured after 24 hrs by RNase A/PI staining based flow cytometry analysis (Rvb= 42.16%); type: functional
NCI-H1975 [9] = experiment: Effect on cell cycle progression in human NCI-H1975 cells assessed a accumulation of cells at S phase at 4 uM measured after 24 hrs by RNase A/PI staining based flow cytometry analysis (Rvb= 52.06%); type: functional
NCI-H1975 [10] = experiment: Effect on cell cycle progression in human NCI-H1975 cells assessed a accumulation of cells at G2/M phase at 4 uM measured after 24 hrs by RNase A/PI staining based flow cytometry analysis (Rvb= 5.78%); type: functional
NCI-H1975 [11] = experiment: Induction of apoptosis in human NCI-H1975 cells assessed as increase in P53 expression at 1 to 4 uM measured after 48 hrs by western blot analysis; type: functional, cell-based; settings: dose 1-4 µM; outline: as §2
NCI-H1975 [12] = experiment: Induction of apoptosis in human NCI-H1975 cells assessed as increase in Bax protein expression at 1 to 4 uM measured after 48 hrs by western blot analysis; type: functional, cell-based; settings: dose 1-4 µM; outline: as §2
NCI-H1975 [13] = experiment: Induction of apoptosis in human NCI-H1975 cells assessed as increase in number of change in apoptotic morphology at 2 to 4 uM measured after 48 hrs by DAPI staining based fluorescence microscopic analysis; type: functional, cell-based; settings: dose 2-4 µM
Outline: (§3)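 H1975 cells were seeded at 2×10^5 per well and incubated 24 h, then exposed to 0, 2 or 4 μM for 48 h. Cells were PBS-washed, fixed in pre-cooled methanol at 4 °C for 10 min, and stained with DAPI in the dark. Nuclear morphology was imaged by fluorescence microscopy.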

NCI-H1975 [14] = experiment: Induction of apoptosis in human NCI-H1975 cells assessed as broken nucleus at 2 to 4 uM measured after 48 hrs by DAPI staining based fluorescence microscopic analysis; type: functional, cell-based; settings: dose 2-4 µM; outline: as §3
NCI-H1975 [15] = experiment: Effect on cell cycle progression in human NCI-H1975 cells assessed a accumulation of cells at G2/M phase at 2 uM measured after 24 hrs by RNase A/PI staining based flow cytometry analysis (Rvb= 5.78%); type: functional
NCI-H1975 [16] = experiment: Induction of apoptosis in human NCI-H1975 cells assessed as increase in total apoptotic cells at 4 uM measured after 72 hrs by Annexin V-FITC/PI staining double staining based flow cytometry analysis (Rvb= 3.86%); type: functional
NCI-H1975 [17] = experiment: Effect on cell cycle progression in human NCI-H1975 cells assessed a accumulation of cells at G1 phase at 2 uM measured after 24 hrs by RNase A/PI staining based flow cytometry analysis (Rvb= 42.16%); type: functional
NCI-H1975 [18] = experiment: Inhibition of colony formation in human NCI-H1975 cells measured after 9 days by crystal violet staining based microscopic analysis; type: functional, cell-based; settings: time 9.0 day
Outline: (§4)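 Log-phase cells were seeded at 1000 per well, incubated about 24 h, then exposed to 0, 1, 2 or 4 μM for 9 days. Cells were PBS-washed, fixed with ice-cold methanol for 30 min, and stained with crystal violet for 30 min. Plates were photographed and colonies examined by microscopy.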

NCI-H1975 [19] = experiment: Induction of apoptosis in human NCI-H1975 cells assessed as increase in total apoptotic cells at 2 uM measured after 72 hrs by Annexin V-FITC/PI staining double staining based flow cytometry analysis (Rvb= 3.86%); type: functional
NCI-H1975 [20] = experiment: Inhibition of colony formation in human NCI-H1975 cells at 4 uM measured after 9 days by crystal violet staining based microscopic analysis relative to control; type: functional; settings: NCI-H1975, 216 h, time 9 day; outline: as §4
NCI-H1975 [21] = experiment: Induction of apoptosis in human NCI-H1975 cells assessed as appearance of dense particles at 2 to 4 uM measured after 48 hrs by DAPI staining based fluorescence microscopic analysis; type: functional, cell-based; settings: dose 2-4 µM; outline: as §3
NCI-H1975 [22] = experiment: Effect on cell cycle progression in human NCI-H1975 cells assessed a accumulation of cells at G1 phase at 4 uM measured after 24 hrs by RNase A/PI staining based flow cytometry analysis (Rvb= 42.16%); type: functional
NCI-H1975 [23] = experiment: Induction of apoptosis in human NCI-H1975 cells assessed as nucleus shrinkage at 2 to 4 uM measured after 48 hrs by DAPI staining based fluorescence microscopic analysis; type: functional, cell-based; settings: dose 2-4 µM; outline: as §3
NCI-H1975 [24] = experiment: Induction of apoptosis in human NCI-H1975 cells assessed as increase in total apoptotic cells at 2 uM measured after 48 hrs by Annexin V-FITC/PI staining double staining based flow cytometry analysis (Rvb= 3.86%); type: functional
NCI-H1975 [25] = experiment: Induction of apoptosis in human NCI-H1975 cells assessed as increase in total apoptotic cells at 1 uM measured after 48 hrs by Annexin V-FITC/PI staining double staining based flow cytometry analysis (Rvb= 3.86%); type: functional
NCI-H1975 [26] = experiment: Effect on cell cycle progression in human NCI-H1975 cells assessed a accumulation of cells at S phase at 2 uM measured after 24 hrs by RNase A/PI staining based flow cytometry analysis (Rvb= 52.06%); type: functional

## O=c1[nH]cc(F)c(=O)[nH]1 [FLUOROURACIL]
[1]
  selectivity ratio: 2.06
NCI-H1975 [2]
  IC50: 9.37 µM
GES1
  IC50: 19.3 µM
MCF7
  IC50: 8.77 µM
MGC-803
  IC50: 9.05 µM
PC-3
  IC50: 6.23 µM

## C=CC(=O)Nc1cccc(Nc2cc(C(F)(F)F)nc(SCc3ccc(C(F)(F)F)cc3)n2)c1
[1]
  selectivity ratio: 6.6
NCI-H1975 [2]
  IC50: 4.77 µM
GES1
  IC50: 31.5 µM
MCF7
  IC50: 7.08 µM
MGC-803
  IC50: 9.8 µM
PC-3
  IC50: 5.65 µM

## FC(F)(F)c1ccc(CSc2nc(Sc3nncs3)cc(C(F)(F)F)n2)cc1
NCI-H1975 [3]
  Activity: 13.63%
NCI-H1975 [4]
  Activity: 51.84%
NCI-H1975 [5]
  Activity: Active
NCI-H1975 [6]
  Activity: 16.68%
[1]
  selectivity ratio: 16.5
NCI-H1975 [7]
  Activity: 7.7%
NCI-H1975 [8]
  Activity: 34.53%
NCI-H1975 [9]
  Activity: 44.55%
NCI-H1975 [2]
  IC50: 2.27 µM
NCI-H1975 [10]
  Activity: 30.39%
GES1
  IC50: 37.4 µM
MCF7
  IC50: 8.81 µM
NCI-H1975 [11]
  Activity: Active
NCI-H1975 [12]
  Activity: Active
NCI-H1975 [13]
  Activity: Active
NCI-H1975 [14]
  Activity: Active
NCI-H1975 [15]
  Activity: 21.28%
NCI-H1975 [16]
  Activity: 29.08%
NCI-H1975 [17]
  Activity: 31.16%
NCI-H1975 [18]
  inhibition: Dose-Dependent Effect
MGC-803
  IC50: 10.8 µM
NCI-H1975 [19]
  Activity: 17.31%
NCI-H1975 [20]
  inhibition at 4 µM: 90%
NCI-H1975 [21]
  Activity: Active
NCI-H1975 [22]
  Activity: 25.06%
NCI-H1975 [23]
  Activity: Active
NCI-H1975 [24]
  Activity: 11.13%
NCI-H1975 [25]
  Activity: 5.04%
NCI-H1975 [26]
  Activity: 47.56%
PC-3
  IC50: 7.88 µM

## FC(F)(F)c1ccc(CSc2nc(N3CCN(c4ccccc4)CC3)cc(C(F)(F)F)n2)cc1
NCI-H1975 [2]
  IC50: > 50 µM
MCF7
  IC50: > 50 µM
MGC-803
  IC50: 35.2 µM
PC-3
  IC50: 42.7 µM

## FC(F)(F)c1ccc(CSc2nc(N3CCNCC3)cc(C(F)(F)F)n2)cc1
NCI-H1975 [2]
  IC50: 6.21 µM
MCF7
  IC50: 10.7 µM
MGC-803
  IC50: 5.87 µM
PC-3
  IC50: 15.9 µM

## C=CC(=O)Nc1cccc(Nc2cc(C(F)(F)F)nc(SCc3cccc(Cl)c3)n2)c1
NCI-H1975 [2]
  IC50: 14.8 µM
MCF7
  IC50: 10.1 µM
MGC-803
  IC50: 35.2 µM
PC-3
  IC50: 10.5 µM

## C=CC(=O)Nc1cccc(Nc2cc(C(F)(F)F)nc(SCc3ccccc3C)n2)c1
NCI-H1975 [2]
  IC50: 14.6 µM
MCF7
  IC50: 33.6 µM
MGC-803
  IC50: 18.2 µM
PC-3
  IC50: 15.1 µM

## FC(F)(F)c1ccc(CSc2nc(N3CCN(c4ncccn4)CC3)cc(C(F)(F)F)n2)cc1
NCI-H1975 [2]
  IC50: 18.3 µM
MCF7
  IC50: > 50 µM
MGC-803
  IC50: 35.2 µM
PC-3
  IC50: > 50 µM

## Cc1csc(Sc2cc(C(F)(F)F)nc(SCc3ccc(C(F)(F)F)cc3)n2)n1
NCI-H1975 [2]
  IC50: 5.84 µM
MCF7
  IC50: 14.5 µM
MGC-803
  IC50: 21.3 µM
PC-3
  IC50: 12 µM

## Cc1ccc(Nc2cc(C(F)(F)F)nc(SCc3ccc(C(F)(F)F)cc3)n2)cc1
NCI-H1975 [2]
  IC50: 20.6 µM
MCF7
  IC50: > 50 µM
MGC-803
  IC50: 32.3 µM
PC-3
  IC50: 16.5 µM

## C=CC(=O)Nc1cccc(Nc2cc(C(F)(F)F)nc(SCc3ccc(Cl)cc3)n2)c1
NCI-H1975 [2]
  IC50: 11.7 µM
MCF7
  IC50: 15.8 µM
MGC-803
  IC50: 29.3 µM
PC-3
  IC50: 9.99 µM
